Assay results published in the RNAGym collection of RNA variant scans (doi:10.1126/science.aae0568).
Fewer inactive variants are shown than the library holds.

B1: tRNA (parent)
chain: GUUCCGUUGGCGUAAUGGUAACGCGUCUCCCUCCUAAGGAGAAGACUGCGGGUUCGAGUCCCGUACGGAACG

Variants of: B1
Experiment: yeast fitness relative to wild type (ratio to wild type); higher = fitter; tRNA-Arg(CCU), competitive growth, 37 C, YPD
Method in brief: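 Gene amplicons from the start population and from each of six end populations were read by 100-nucleotide paired-end sequencing. Those end populations came from pooled Saccharomyces cerevisiae strains carrying tRNA-Arg(CCU) gene variants at the native locus, competed in YPD at 37°C for 24 hours. Fitness relative to wild type was worked out from changes in genotype frequencies. Genotypes needed ≥ 100 starting reads, and estimates < 0.5 were set to 0.5.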

Point of comparison: U2G C34G C46U G48C U54G, yeast fitness 0.709. Against it:
- U2G C11A C24A U26A G44C A70G — lower, ≤ 0.5
- U2G C11G A20G C24U U26C C31G — lower, ≤ 0.5
- U2G C11G A20U C22U C34U C49A G52A — lower, ≤ 0.5
- U2G C11G C30G — lower, 0.614
- U2G C11G C62U — lower, 0.609
- U2G C11G G12A A20U C30G C49G U53G — lower, ≤ 0.5
- U2G C11G G12A A20U C31G G68C — lower, ≤ 0.5
- U2G C11U — higher, 0.824
- U2G C11U A15U U47A — lower, 0.578
- U2G C11U A45C U53G A65G — lower, ≤ 0.5
- U2G C11U A45C U53G A69U — lower, 0.544
- U2G C11U C27G G52C — lower, ≤ 0.5
- U2G C11U C55G — lower, ≤ 0.5
- U2G C22A A36G G52A C66A A69U — lower, ≤ 0.5
- U2G C22G C27G C30A U32G C55G — lower, ≤ 0.5
- U2G C22G G41C G68A — lower, 0.573
- U2G C22G U26C C27G C30A U32G C55G — lower, ≤ 0.5
- U2G C22G U28A C31G C55A G68C — lower, ≤ 0.5
- U2G C22U A40U — lower, ≤ 0.5
- U2G C22U A57U — lower, ≤ 0.5
- U2G C22U C24G — lower, 0.596
- U2G C22U C24G A37U — lower, ≤ 0.5
- U2G C22U C24G A69U — lower, 0.501
- U2G C22U C24G C66U A70G — lower, ≤ 0.5
- U2G C22U C24G G51C C60U G67A — lower, ≤ 0.5
- U2G C22U C24G G63A A69C — lower, ≤ 0.5
- U2G C22U C62U — lower, 0.616
- U2G C24A C33U A40G G51C A57U — lower, ≤ 0.5
- U2G C24G A36G A42C C61U C62G — lower, ≤ 0.5
- U2G C24G C29G C31A — lower, ≤ 0.5
- U2G C24G C29G C31G A69C — lower, ≤ 0.5
- U2G C24G C31U G67C — lower, ≤ 0.5
- U2G C24G C49A — lower, ≤ 0.5
- U2G C24U — higher, 0.786
- U2G C24U A45C G48A G67A — lower, ≤ 0.5
- U2G C24U C55G A70U — lower, ≤ 0.5
- U2G C24U G67C — lower, 0.681
- U2G C27G A65U — lower, ≤ 0.5
- U2G C27G C33U C49U — lower, ≤ 0.5
- U2G C27G C33U G56A — lower, ≤ 0.5
- U2G C27G C66U — lower, ≤ 0.5
- U2G C27G C66U G67C A70G — lower, ≤ 0.5
- U2G C27G G52C — lower, ≤ 0.5
- U2G C27U A36G — lower, 0.552
- U2G C27U A37C G52A G67A — lower, ≤ 0.5
- U2G C27U A40G G48A — lower, 0.576
- U2G C27U C46G — lower, 0.564
- U2G C27U C46U G63A — higher, 0.811
- U2G C27U C55U — lower, ≤ 0.5
- U2G C27U G41A A42U C46G — lower, ≤ 0.5
- U2G C27U G68U — lower, 0.589
- U2G C29G C31A G67A — lower, ≤ 0.5
- U2G C29G G50C A57U — lower, ≤ 0.5
- U2G C29U C49G C55G G63C — lower, ≤ 0.5
- U2G C29U C55U — lower, 0.527
- U2G C30A — the same, 0.709
- U2G C30A A36G G39C A57G — the same, 0.709
- U2G C30A C46G — lower, 0.666
- U2G C30A U35G — lower, 0.66
- U2G C30G G39C — lower, 0.551
- U2G C30U — higher, 0.843
- U2G C30U A40C G63C U64C — lower, ≤ 0.5
- U2G C31A — higher, 0.788
- U2G C31A A69C — lower, 0.557
- U2G C31G — higher, 1.02
- U2G C31G A42G A57U — lower, ≤ 0.5
- U2G C31G A57U — lower, ≤ 0.5
- U2G C31G C33G A40U G52A C60G C62U — lower, 0.515
- U2G C31G U35A A45U — lower, ≤ 0.5
- U2G C31U — higher, 1.03
- U2G C31U A37C — lower, 0.56
- U2G C31U A70U — higher, 0.772
- U2G C31U G48C — lower, 0.6
- U2G C31U G48C C62A — lower, ≤ 0.5
- U2G C31U G50A C61G C66U A69U — lower, ≤ 0.5
- U2G C31U U47G — lower, ≤ 0.5
- U2G C31U U53A — lower, ≤ 0.5
- U2G C33A — lower, 0.632
- U2G C33A G39C A69U — lower, ≤ 0.5
- U2G C33G G39C A65C — lower, ≤ 0.5
- U2G C33G G39C C55U — lower, 0.523
- U2G C33U A36U A43C — lower, 0.688
- U2G C33U A36U A43C A69C — higher, 0.767
- U2G C33U A42C — lower, 0.681
- U2G C33U G52A — lower, ≤ 0.5
- U2G C33U G58C — lower, 0.566
- U2G C34G A43C — lower, 0.552
- U2G C34G C49G C61U A69G — lower, ≤ 0.5
- U2G C34G G39C G41C G67C A70C — lower, ≤ 0.5
- U2G C34G G67U — lower, ≤ 0.5
- U2G C34U A36C C61A — lower, ≤ 0.5
- U2G C34U A40G C46A — lower, ≤ 0.5
- U2G C34U A57C — lower, ≤ 0.5
- U2G C34U A57G — lower, ≤ 0.5
- U2G C46A — higher, 0.808
- U2G C46A G58C C62U — lower, ≤ 0.5
- U2G C46G A65U — lower, 0.623
- U2G C46G C49U — lower, 0.669
- U2G C49A A57C — lower, ≤ 0.5
- U2G C49G G50C — lower, 0.536
- U2G C49G G50C A70C — lower, ≤ 0.5
- U2G C49U G51C C55A — lower, ≤ 0.5
- U2G C49U G52A G68C — lower, ≤ 0.5
- U2G C55A C60G C62G — lower, ≤ 0.5
- U2G C55U — lower, 0.667
- U2G C55U C61G A65G G68A — lower, ≤ 0.5
- U2G C60G — lower, 0.592
- U2G C60G A69U — lower, ≤ 0.5
- U2G C61U — higher, 0.88
- U2G C62G A70U — higher, 0.822
- U2G G6A A15U C62G — lower, ≤ 0.5
- U2G G6A A57G — lower, 0.527
- U2G G6A A70G — higher, 0.776
- U2G G6A C22U C27U A36U C60G — lower, ≤ 0.5
- U2G G6A C27U A36U C61U C62G — lower, ≤ 0.5
- U2G G6A C27U A36U G68C — lower, ≤ 0.5
- U2G G6A C49G — lower, ≤ 0.5
- U2G G6A C55U — lower, ≤ 0.5
- U2G G6A G23A C29G G50U C55A — lower, ≤ 0.5
- U2G G6A G44A G67C — lower, 0.531
- U2G G6A G56C — lower, ≤ 0.5
- U2G G6A U53G U54G C55A — lower, ≤ 0.5
- U2G G6C C11U C27U G63C — lower, ≤ 0.5
- U2G G6C U54A — lower, ≤ 0.5
- U2G G9A C22A C24A A43C — lower, ≤ 0.5
- U2G G9A G41A — lower, ≤ 0.5
- U2G G9A U16G C62U U64C — lower, ≤ 0.5
- U2G G9A U59A — lower, ≤ 0.5
- U2G G9C — higher, 0.755
- U2G G9C A14C A36U C46A C62G — lower, ≤ 0.5
- U2G G9C A15G G48C G51A — lower, ≤ 0.5
- U2G G9C A15U U19C — lower, ≤ 0.5
- U2G G9C A20G A42C A43G C46G C49U A69C — lower, ≤ 0.5
- U2G G9C A20G A42C C46G C49U G68A A70U — lower, ≤ 0.5
- U2G G9C A36U A45C — lower, ≤ 0.5
- U2G G9C C60A — lower, ≤ 0.5
- U2G G9C G12A A20G A42C C46G C49U A69C — lower, ≤ 0.5
- U2G G9C G12A A42C C46A — lower, 0.577
- U2G G9C G12A A42C C46A A65U — lower, 0.577
- U2G G9C G12A A42C C46A U64C — lower, ≤ 0.5
- U2G G10A G50A — lower, ≤ 0.5
- U2G G10C A43C — lower, ≤ 0.5
- U2G G10C A65C — lower, ≤ 0.5
- U2G G10C A69C — lower, ≤ 0.5
- U2G G10C G63A — lower, ≤ 0.5
- U2G G10C G67C — lower, ≤ 0.5
- U2G G12A C31G C33G A40U G52A C60G C62U — lower, ≤ 0.5
- U2G G12A G41C — lower, 0.596
- U2G G12A G41C A57U — lower, ≤ 0.5
- U2G G12A U13A G25C U28A C33A G67U — lower, ≤ 0.5
- U2G G12C A20U C33U A37U A57U — lower, ≤ 0.5
- U2G G12U — higher, 1.15
- U2G G17A C33G G39C C55U — lower, ≤ 0.5
- U2G G17C C33U U47A — lower, 0.535
- U2G G18A A21G G25A G51C — lower, ≤ 0.5
- U2G G18A A40C G68C — lower, ≤ 0.5
- U2G G18A C49U G52A G68C — lower, ≤ 0.5
- U2G G18C C29G C30A C34G G48C — lower, 0.604
- U2G G23C G58A — lower, ≤ 0.5
- U2G G25A A65C — lower, 0.637
- U2G G25C G52A — lower, ≤ 0.5
- U2G G25C G52A A57C A70C — lower, ≤ 0.5
- U2G G25U A65U — lower, 0.532
- U2G G38A A69C — lower, 0.531
- U2G G38A G52C C61A — lower, 0.555
- U2G G39A G51A — lower, ≤ 0.5
